The subject of one series is MCF7 cells. The following applies: cited from earlier work.
The test system of a further series is MCF7. Briefly: Concentration-response proliferation assay, colloidal vs monomeric formulation. It is filed as cell-based. The gist of the method:
(§1)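 Cells seeded at 10,000 cells/cm2 and left to adhere overnight, then dosed in RPMI 1640 with 10% charcoal-stripped FBS. Colloidal formulation: DMSO stock diluted 1000-fold into medium (0.1% DMSO). Monomeric formulation: stock diluted 10-fold in DMSO, then into medium giving 1% DMSO and 0.025% v/v polysorbate 80. Vehicle controls made the same way. Medium refreshed every 12 h over 72 h; cells washed; proliferation by MTS or DAPI nuclei counts, relative to untreated.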

For the next series, the system named is BT474. The description is as above. It is filed as cell-based. The gist of the method: as §1
The conditions of series [1]: known aggregators; not among compounds measured by DLS here; cited from earlier work.
For series [2], the system named is T47D ductal carcinoma cell line. Briefly: Concentration-response proliferation assay, colloidal vs monomeric formulation. It is filed as cell-based. The gist of the method: as §1
A further series relates to MDA-MB-231 cells. Briefly: Concentration-response proliferation assay. The class given is cell-based. Put shortly: as §1

As for `O=c1c(-c2ccc(O)cc2)coc2cc(O)cc(O)c12` [Genistein], the “concentration of maximum activity of bell-shaped curve” value in the series with MCF7 cells is 50 µM.
Turning to `C[C@]12CC[C@@H]3c4ccc(O)cc4C[C@@H](CCCCCCCCC[S+]([O-])CCCC(F)(F)C(F)(F)F)[C@H]3[C@@H]1CC[C@@H]2O` (stereo partly drawn) [Fulvestrant], the “concentration at which loss of activity is observed” value in the series on MCF7 and in the series with BT474 was at least 1 µM throughout.
With `C[C@@H](Oc1cc(-c2cnn(C3CCNCC3)c2)cnc1N)c1c(Cl)ccc(F)c1Cl` [Crizotinib, crizotinib], the “CAC (critical aggregation concentration)” value in series [1] is 19.3 µM. Further, the “concentration at which antiproliferative activity is lost” value in series [2] was 10 µM.
Regarding `CNC(=O)c1cc(Oc2ccc(NC(=O)Nc3ccc(Cl)c(C(F)(F)F)c3)cc2)ccn1` [Sorafenib, sorafenib], the “inhibition of cell proliferation” value in the series on MDA-MB-231 cells (10 μM, colloidal formulation (0.1% DMSO, no UP 80), 72 h) is listed as “almost entirely eliminated”. In the series on MDA-MB-231 cells (Homo sapiens, MDA-MB-231, 72 h, read-out: inhibition of proliferation), the inhibition at 10 µM is about 90%. Besides, in the series with MDA-MB-231 cells (colloidal formulation, MDA-MB-231), the “concentration at which loss of activity is observed” value is at least 10 µM. In addition, the “CAC (critical aggregation concentration)” value in series [1] was 3.5 µM.
